Most compounds without a hit are left out; they make up all but 2% or so of the library.
HTRA1 inh: HTRA1 (human) protease inhibition; Q92743; recombinant HTRA1, FP-rhodamine activity-based probe, fluorescence polarization; inhibition, % at 5.96 µM; actives 0.5% (n = 340,000); in the data active = inhibition above about 36%
TDP2 inh: blocks human TDP2 phosphodiesterase activity; recombinant TDP2, T5PNP hydrolysis, p-nitrophenol absorbance 415 nm; inhibition, % at 12.8 µM; actives 0.34% (n = 370,000);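 active = inhibition above the mean of all tested compounds plus 3 SD, set per campaign, cut at about 25% in these data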
Target sequence (O95551 whole entry, looked up): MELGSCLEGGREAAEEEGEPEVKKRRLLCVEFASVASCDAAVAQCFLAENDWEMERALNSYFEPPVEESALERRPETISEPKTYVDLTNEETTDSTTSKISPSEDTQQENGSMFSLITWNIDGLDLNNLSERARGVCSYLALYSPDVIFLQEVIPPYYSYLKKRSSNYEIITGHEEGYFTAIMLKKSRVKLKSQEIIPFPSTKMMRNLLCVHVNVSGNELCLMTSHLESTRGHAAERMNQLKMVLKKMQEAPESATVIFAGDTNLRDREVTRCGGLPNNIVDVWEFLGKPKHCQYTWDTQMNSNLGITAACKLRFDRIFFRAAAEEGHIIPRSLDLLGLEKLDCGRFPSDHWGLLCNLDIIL
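System – recombinant human TDP2 · Amount – 120 nM TDP2 per well · Buffer or medium – Mg2+-containing Tris-HCl buffer, pH 7.5 · Reagent – T5PNP substrate, 5 mM · Dosing – 12.8 µM single point, 1% DMSO · Incubation – 2 h at 37 °C · Measured by – epi absorbance · Read-out basis – percent inhibition · Benchmarks – high control without enzyme, low control DMSO plus TDP2 · Repeats – singlicate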
SIAE inh: inhibitors of human sialic acid acetylesterase SIAE | Q9HAT2 | SIAE FP-Rh probe binding, fluorescence polarization | inhibition, % at 9.66 µM | actives 0.69% (n = 370,000);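 active = inhibition above a cutoff: mean of compounds within the control limits plus 3 SD of those, cut at about 17% in these data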
mABHD4 FP: inhibits mouse alpha/beta hydrolase domain 4; purified mABHD4, FP-Rh probe fluorescence polarization; inhibition, % at 8.92 µM; actives 0.54% (n = 370,000); AID 720543;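 active = inhibition exceeding the mean over every tested compound plus 3 SD, cut at about 30% in these data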
Target sequence (Q8VD66 whole entry, looked up, the tested form may be a part): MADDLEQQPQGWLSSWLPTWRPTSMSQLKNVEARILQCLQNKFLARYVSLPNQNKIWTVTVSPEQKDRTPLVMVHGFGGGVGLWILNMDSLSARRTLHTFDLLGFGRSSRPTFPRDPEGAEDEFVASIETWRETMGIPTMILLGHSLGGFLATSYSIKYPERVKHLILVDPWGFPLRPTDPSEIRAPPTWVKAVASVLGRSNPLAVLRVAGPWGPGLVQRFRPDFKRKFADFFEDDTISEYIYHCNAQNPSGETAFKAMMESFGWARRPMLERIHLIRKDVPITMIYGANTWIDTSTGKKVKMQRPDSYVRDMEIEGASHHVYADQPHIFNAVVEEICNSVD
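Doses – 8.92 µM, single dose · Material – wild-type mouse ABHD4 protein · Replication – single well per compound (singlicate) · Measure – percent inhibition of probe binding, normalized to plate controls · Schedule – 45 min compound pre-incubation plus 60 min probe step, 25 °C · Detection – fluorescence polarization with parallel and perpendicular emission, 525/598 nm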
PAD4 inh: blocks human protein arginine deiminase 4; AID 485272; Q9UM07; inhibition, % at 6.36 µM; actives 0.41% (n = 330,000); recombinant PAD4, RCA probe fluorescence polarization;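 active = percent inhibition above a cutoff equal to the mean of all tested compounds plus 3 SD, cut at about 15% in these data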
TCR CD3 inh: human TCR-CD3 binding inhibition | TAMRA-labeled TCR probe fluorescence, biochemical | inhibition, % at 9.4 µM | actives 0.37% (n = 360,000) | AID 651800;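 note: recombinant mutant TCR 2C K166C tagged with TAMRA read by polarization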
PAD4 confirm: confirmation of human PAD4 inhibitors; shares compounds with PAD4 inh; recombinant PAD4, RCA probe fluorescence polarization; inhibition, % at 6.36 µM; actives 28% (n = 1,200); AID 488796;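 active = mean inhibition across replicates above the hit cutoff set by the earlier primary screen, cut at about 15% in these data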;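 note: inhibitors block active-site labeling by the probe so polarization falls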
HTRA1 conf: confirmation of human HTRA1 inhibitors; recombinant HTRA1, FP-rhodamine activity-based probe, fluorescence polarization; inhibition, % at 5.96 µM; actives 66% (n = 1,600); shares compounds with HTRA1 inh;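 active = mean inhibition over three repeats above a set limit taken from the earlier primary screen, cut at about 37% in these data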;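 note: inhibitors block probe binding so polarization drops and inhibition rises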
BSA TAMRA ctr: counter-screen for TCR-CD3 interaction inhibitors: BSA probe | TAMRA-labeled BSA probe fluorescence counterscreen | actives 10% (n = 1,200) | inhibition, % at 9.4 µM | shares compounds with TCR CD3 inh; in the data active = inhibition above about 23%
TCR-CD3 conf: confirmation of human TCR-CD3 interaction inhibitors | shares compounds with TCR CD3 inh | TAMRA-labeled TCR probe fluorescence binding assay | inhibition, % at 9.4 µM | actives 48% (n = 1,200) | AID 652036
A number is an active result; i = inactive; nt = no result given. Cut-off read from the data, not from the text of the source, unless noted: active = inhibition above about 19%; inactive = the rest.

SMILES	HTRA1 inh	TDP2 inh	SIAE inh	mABHD4 FP	PAD4 inh	TCR CD3 inh	PAD4 confirm	others
COc1ccc(/C=C2/C(=O)N(c3ccccc3)N=C2C)cc1	nt	nt	nt	nt	57.5	nt	i
Cc1c(C(=O)N2CCCCC2)c(S(=O)(=O)N2CCN(c3ccc(Cl)cc3)CC2)c(C)n1C	i	i	i	i	68	i	i
COC(=O)[C@@H]1C[C@@]2(c3ccccc3)c3ccccc3N(S(=O)(=O)c3ccccc3)[C@H]2N1C(=O)CNC/C=C(\C)CCC=C(C)C	nt	i	i	i	nt	nt	nt
Cc1ccnc(NC(=O)c2cc3cc(F)ccc3s2)c1	i	i	i	i	17.4	i	25.1
O=C(N/N=C/c1sc(N2CCOCC2)nc1-c1ccccc1)c1cccc(S(=O)(=O)N2CCCC2)c1	46	i	i	i	i	i	nt	HTRA1 conf=63
O=C(N[C@H](Cc1ccccc1)C(=O)NCc1ccccn1)[C@H]1O[C@@H](n2ccc(=O)[nH]c2=O)[C@H](O)[C@@H]1O	nt	i	i	i	nt	i	nt
Cn1c(CN2CCOCC2)nnc1SCC(=O)Nc1ccc2c(c1)OCCO2	i	i	i	i	42.2	i	i
COCCN(C(=O)CSc1nnc(-c2ccco2)n1C)c1c(N)n(CC(C)C)c(=O)[nH]c1=O	i	i	i	i	i	i	nt
O=C(Oc1cccc2cccnc12)c1cccc([N+](=O)[O-])c1	i	i	i	i	i	i	nt
COc1ccc(C2=NNC(=Nc3cc(S(=O)(=O)N(C)C)ccc3C)SC2)c(OC)c1	i	i	i	i	17.5	i	i
CCOC(=O)CC(/C(C)=N\O)c1ccccc1 (centres undefined)	i	i	i	i	20.6	i	i
CC(C)NC(=O)C1(C)CCN1C(=O)c1ccccc1 (centres undefined)	nt	i	i	i	nt	i	nt
Cc1ccnc(Sc2ccc([N+](=O)[O-])cc2[N+](=O)[O-])n1	i	i	i	i	22	i	24
COc1ccc(C)c(NC(=O)[C@@H]2CCCN2S(=O)(=O)c2cccc3cccnc23)c1	nt	i	i	i	nt	nt	nt
COC(=O)c1ccccc1NC1=C/C(=N\S(=O)(=O)c2ccc(C(=O)O)cc2)c2ccccc2C1=O	44.9	nt	nt	nt	24.7	nt	66.1
CC1CCN(C(=O)CCC(=O)N2CC(C)Oc3ccccc32)CC1 (centres undefined)	i	i	i	i	i	i	nt
COc1cccc2c1C(=O)c1c(O)c3c(c(O)c1C2=O)C[C@@](O)(C(=O)CO)C[C@@H]3O[C@H]1C[C@H](N)[C@H](O)[C@H](C)O1	63	i	39	52	58	137	68	HTRA1 conf=67;BSA TAMRA ctr=157;TCR-CD3 conf=127
Cn1cnc(CCNC(=O)C[C@H]2CC[C@@H]3[C@H](COC[C@H](O)CN3C(=O)C3CCCC3)O2)c1	nt	i	i	i	nt	i	nt
C=Cc1c(C)c2cc3[nH]c(cc4nc(cc5nc(cc1[nH]2)C(C)=C5CCC(=O)O)C(CCC(=O)O)=C4C)c(C)c3C=C	69	i	75	70	24	37	i	BSA TAMRA ctr=i;TCR-CD3 conf=19
Brc1ccc(-c2ccc3c(n2)CCCN3Cc2ccccn2)cc1	nt	i	i	i	nt	i	nt
COc1ccc(CNc2ccc(N3CCOCC3)cc2)cc1	i	i	i	i	i	i	nt
CCOc1ccccc1OCCCC(=O)Nc1nc2ccccc2[nH]1	i	i	i	i	i	i	nt
CCOC(=O)CC[C@H]1CC[C@]2(CCCN(C(=O)c3ccno3)C2)O1	nt	i	i	i	nt	nt	nt
O=C(NCCc1nc2ccccc2n1C/C=C/c1ccccc1)C1CCCCC1	nt	i	i	i	nt	nt	nt
COc1ccc(-n2c(SCC(=O)Nc3ccc(OCc4ccccc4)cc3)nnc2-c2ccc(C)cc2)cc1	nt	i	i	i	nt	nt	nt
SMILES	HTRA1 inh	TDP2 inh	SIAE inh	mABHD4 FP	PAD4 inh	TCR CD3 inh	PAD4 confirm	others
COc1cccc(-c2nc(NC(C)C)c3ccccc3n2)c1O	i	i	i	i	i	i	nt
Cc1nn(-c2ccccc2)c2c1C(c1ccncc1)C(C#N)=C(N)O2 (centres undefined)	i	i	i	i	25.3	i	i
CCNc1cc(O)ccc1C	71	nt	nt	nt	122	nt	53	HTRA1 conf=41
Cc1cccc(NC(=S)Nc2ccc(N3CCOCC3)cc2)c1C	i	i	i	i	23	i	i
CC1(C)c2ccccc2N2CCC(=O)NC21/C=C/c1ccco1 (centres undefined)	i	i	i	i	17	19	i	BSA TAMRA ctr=i;TCR-CD3 conf=i
C[C@H]1CN([C@@H](C)CO)C(=O)CCCn2nncc2CO[C@@H]1CN(C)C(=O)c1ccccc1	i	i	i	i	nt	i	nt
COc1cc(SC#N)ccc1N=Cc1c(C)[nH]n(-c2ccc(C)c(C)c2)c1=O	i	i	i	i	i	i	nt
CCOc1ccc(-n2c(SC/C=C/c3ccccc3)nnc2-c2ccco2)cc1	nt	i	i	i	nt	nt	nt
CC1CCCCC1NC(=O)COC(=O)c1c2c(nc3ccccc13)/C(=C\c1ccco1)CC2 (centres undefined)	57	i	i	33	nt	i	nt	HTRA1 conf=i
CCOc1ccc2c(c1)c(N=Nc1cccc(C(=O)O)c1)c(O)n2C	i	i	i	i	i	i	nt
CCc1ccc(CNc2ccc(N3CCN(C(C)=O)CC3)cc2)cc1	42	i	i	i	29	i	i	HTRA1 conf=i
Cc1ccc(NC(=O)c2ccc3c(c2)OCCO3)nc1	i	i	i	i	15.8	i	i
O=C(CN1C(=O)CCSc2ccccc21)Nc1cccc(Cl)c1F	nt	i	i	i	nt	nt	nt
Cc1ccc(S(=O)(=O)/N=C2\C=C(Nc3ccc(O)cc3)C(=O)c3ccccc32)cc1	88	nt	nt	nt	55	nt	54	HTRA1 conf=77
O=C(O)CCNc1cc(N2CCN(C(=O)c3ccco3)CC2)c2noc3c2c1C(=O)c1ccccc1-3	46	38	30	49	21	34	i	HTRA1 conf=i
CCOC(=O)C1=C(C)NC(=O)C(C#N)C1c1ccco1 (centres undefined)	i	i	i	i	18.0	i	i
Nc1nonc1-n1nnc(C(=O)N/N=C/c2cccnc2)c1CSC1=NCCS1	i	i	i	i	35.2	i	i
